Bounds are passed on as bounds.

As usually defined, the inhibition is the relative decrease from the control value, in per cent.

The first data set deals with T1, Glycerol-3-phosphate dehydrogenase [NAD(+)], cytoplasmic (Mus musculus) (UniProt P13707).
T1 sequence (whole entry): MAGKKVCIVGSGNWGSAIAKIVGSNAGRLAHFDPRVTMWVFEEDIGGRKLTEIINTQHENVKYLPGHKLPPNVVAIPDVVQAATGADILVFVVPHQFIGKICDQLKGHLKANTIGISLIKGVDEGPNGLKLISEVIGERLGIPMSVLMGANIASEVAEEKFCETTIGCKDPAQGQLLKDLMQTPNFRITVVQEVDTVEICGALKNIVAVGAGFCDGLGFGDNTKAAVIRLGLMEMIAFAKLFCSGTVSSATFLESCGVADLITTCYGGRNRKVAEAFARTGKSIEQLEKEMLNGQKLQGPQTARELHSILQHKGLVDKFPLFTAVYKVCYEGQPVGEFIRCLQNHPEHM
Nature of the data set: Inhibition of GPDH in mouse 3T3L1 cells assessed as reduction of NADH oxidation rate at 40 ug/ml. Format: cell-based. On the set-up: scale not given: the % may be the effect or the level left. Conditions: 3T3-L1. The method in brief:
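Preadipocytes kept in DMEM/10% BCS; induced 2 days post-confluence with DEX, 0.5 mM IBMX and insulin in DMEM/10% FBS, then DMEM/FBS/insulin. Treated every 2 days (5–40 µg/mL) to day 8. Cells collected in extraction buffer and spun 12 000 rpm, 5 min, 4 °C. Supernatant A340 decline over 5 min gives NADH oxidation with dihydroxyacetone phosphate, as units per mg protein (Bradford). Mean ± SD, n=3.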
With `CCCCOC(=O)CC[C@@H](C)[C@H]1CC(=O)[C@@]2(C)C3=C(C(=O)C[C@]12C)[C@@]1(C)CC[C@H](O)C(C)(C)[C@@H]1C[C@@H]3O` [BUTYL LUCIDENATE N], the Activity was over 80%.

Another data set concerns 3T3-L1. Nature of the data set: Inhibition of adipocytes differentiation in mouse 3T3L1 cells assessed as lipid accumulation at 40 ug/ml after 8 days by Oil red O staining relative to control. To be noted: 3T3-L1, 192 h. It counts as functional. In a few lines: (§1)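 Differentiation induced 2 days post-confluence with DEX, 0.5 mM IBMX and insulin in DMEM/10% FBS for 2 days, then DMEM/FBS/insulin refreshed every 2 days. Sample added every 2 days for 8 days (40 µg/mL, or 5–40 µg/mL series). Day 8: PBS wash, 4% formaldehyde fixation, oil red O 30 min, dye eluted with 2-propanol, A510 versus untreated control. Mean ± SD, n=3.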
As for `COC(=O)CC[C@@H](C)[C@H]1CC(=O)[C@@]2(C)C3=C(C(=O)C[C@]12C)[C@@]1(C)CCC(=O)C(C)(C)[C@@H]1C[C@@H]3O` [METHYL LUCIDENATE A], the inhibition at 40 µg/mL was found to be 22%.

On to `COC(=O)CC[C@@H](C)[C@H]1CC(=O)[C@@]2(C)C3=C(C(=O)[C@@H](OC(C)=O)[C@]12C)[C@@]1(C)CC[C@H](O)C(C)(C)[C@@H]1CC3=O` [METHYL LUCIDENATE E2], for which the inhibition at 40 µg/mL turned out to be 22%.

As to `COC(=O)C(C)CC(=O)C[C@@H](C)[C@H]1CC(=O)[C@@]2(C)C3=C(C(=O)C[C@]12C)[C@@]1(C)CCC(=O)C(C)(C)[C@@H]1C[C@@H]3O` (stereo partly drawn) [METHYL GANODERATE D], the inhibition at 40 µg/mL turned out to be 22%.

For the compound `CCCCOC(=O)[C@H](C)CC(=O)C[C@@H](C)[C@H]1CC(=O)[C@@]2(C)C3=C(C(=O)C[C@]12C)[C@@]1(C)CC[C@H](O)C(C)(C)[C@@H]1C[C@@H]3O` [BUTYL GANODERATE B], the inhibition at 40 µg/mL was found to be 22%.

On to `COC(=O)CC[C@@H](C)[C@H]1CC(=O)[C@@]2(C)C3=C(C(=O)C[C@]12C)[C@@]1(C)CCC(=O)C(C)(C)[C@@H]1CC3=O` [METHYL LUCIDENATE F], for which the inhibition at 40 µg/mL came to 22%.

`COC(=O)C(C)CC(=O)C[C@@H](C)[C@H]1C[C@H](O)[C@@]2(C)C3=C(C(=O)C[C@]12C)[C@@]1(C)CCC(=O)C(C)(C)[C@@H]1C[C@@H]3O` (stereo partly drawn) [METHYL GANODERATE A]: the inhibition at 40 µg/mL stood at 22%.

Turning to `C[C@H](CCC(=O)O)[C@H]1CC(=O)[C@@]2(C)C3=C(C(=O)C[C@]12C)[C@@]1(C)CC[C@H](O)C(C)(C)[C@@H]1C[C@@H]3O` [LUCIDENIC ACID N], the inhibition at 40 µg/mL is 22%.

As to `COC(=O)C(C)CC(=O)C[C@@H](C)[C@H]1CC(=O)[C@@]2(C)C3=C(C(=O)C[C@]12C)[C@@]1(C)CCC(=O)C(C)(C)[C@@H]1CC3=O` (stereo partly drawn) [METHYL GANODERATE E], the inhibition at 40 µg/mL turned out to be 22%.

On to `CCCCOC(=O)CC[C@@H](C)[C@H]1CC(=O)[C@@]2(C)C3=C(C(=O)C[C@]12C)[C@@]1(C)CC[C@H](O)C(C)(C)[C@@H]1C[C@@H]3O` [BUTYL LUCIDENATE N], for which the inhibition at 40 µg/mL worked out at 56%.

The subject of the next data set is 3T3-L1. Description: Inhibition of adipocytes differentiation in mouse 3T3L1 cells assessed as lipid accumulation after 8 days by Oil red O staining relative to control. Format: functional, cell-based.
Settings: not given
The method in brief: as §1
In the case of `CCCCOC(=O)CC[C@@H](C)[C@H]1CC(=O)[C@@]2(C)C3=C(C(=O)C[C@]12C)[C@@]1(C)CC[C@H](O)C(C)(C)[C@@H]1C[C@@H]3O` [BUTYL LUCIDENATE N], the inhibition entry was “Dose-dependent effect”.

For a further data set, the system named is 3T3-L1. Nature of the data set: Cytotoxicity against mouse 3T3L1 cells at 80 ug/ml after 2 days by MTT assay. It counts as cell-based. To be noted: 3t3-l1, 48 h. In a few lines:
(§2)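 3T3-L1 preadipocytes seeded at 1 × 10^4 cells/well in DMEM + 10% bovine calf serum, 37 °C, 5% CO2. After 24 h, vehicle or sample (10 to 80 µg/mL) added in serum-free DMEM. After a further 24 h, MTT added for 2 h. Formazan dissolved in DMSO, OD read at 570 nm.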
Turning to `COC(=O)CC[C@@H](C)[C@H]1CC(=O)[C@@]2(C)C3=C(C(=O)C[C@]12C)[C@@]1(C)CCC(=O)C(C)(C)[C@@H]1C[C@@H]3O` [METHYL LUCIDENATE A], the Activity result is recorded as “Toxic”.

In the case of `COC(=O)C(C)CC(=O)C[C@@H](C)[C@H]1C[C@H](O)[C@@]2(C)C3=C(C(=O)C[C@]12C)[C@@]1(C)CCC(=O)C(C)(C)[C@@H]1C[C@@H]3O` (stereo partly drawn) [METHYL GANODERATE A], the Activity entry is given as “Toxic”.

For another data set, the system named is 3T3-L1. Nature of the data set: Cytotoxicity against mouse 3T3L1 cells at 40 ug/ml after 2 days by MTT assay. It counts as cell-based. To be noted: 3t3-l1, 48 h. The method in brief:
as §2
(In general: Tetrazolium dyes change colour on reduction, which living cells bring about.)
On to `COC(=O)CC[C@@H](C)[C@H]1CC(=O)[C@@]2(C)C3=C(C(=O)C[C@]12C)[C@@]1(C)CCC(=O)C(C)(C)[C@@H]1C[C@@H]3O` [METHYL LUCIDENATE A], for which the Activity result is recorded as “Non-toxic”.

For the compound `COC(=O)CC[C@@H](C)[C@H]1CC(=O)[C@@]2(C)C3=C(C(=O)[C@@H](OC(C)=O)[C@]12C)[C@@]1(C)CC[C@H](O)C(C)(C)[C@@H]1CC3=O` [METHYL LUCIDENATE E2], the Activity entry was “Non-toxic”.

Take `COC(=O)C(C)CC(=O)C[C@@H](C)[C@H]1CC(=O)[C@@]2(C)C3=C(C(=O)C[C@]12C)[C@@]1(C)CCC(=O)C(C)(C)[C@@H]1C[C@@H]3O` (stereo partly drawn) [METHYL GANODERATE D]: the Activity entry is reported as “Non-toxic”.

`CCCCOC(=O)[C@H](C)CC(=O)C[C@@H](C)[C@H]1CC(=O)[C@@]2(C)C3=C(C(=O)C[C@]12C)[C@@]1(C)CC[C@H](O)C(C)(C)[C@@H]1C[C@@H]3O` [BUTYL GANODERATE B]: the Activity result was “Non-toxic”.

For `COC(=O)CC[C@@H](C)[C@H]1CC(=O)[C@@]2(C)C3=C(C(=O)C[C@]12C)[C@@]1(C)CCC(=O)C(C)(C)[C@@H]1CC3=O` [METHYL LUCIDENATE F], the Activity entry is “Non-toxic”.

Take `COC(=O)C(C)CC(=O)C[C@@H](C)[C@H]1C[C@H](O)[C@@]2(C)C3=C(C(=O)C[C@]12C)[C@@]1(C)CCC(=O)C(C)(C)[C@@H]1C[C@@H]3O` (stereo partly drawn) [METHYL GANODERATE A]: the Activity result is listed as “Non-toxic”.

Consider `C[C@H](CCC(=O)O)[C@H]1CC(=O)[C@@]2(C)C3=C(C(=O)C[C@]12C)[C@@]1(C)CC[C@H](O)C(C)(C)[C@@H]1C[C@@H]3O` [LUCIDENIC ACID N], for which the Activity result is recorded as “Non-toxic”.

Consider `COC(=O)C(C)CC(=O)C[C@@H](C)[C@H]1CC(=O)[C@@]2(C)C3=C(C(=O)C[C@]12C)[C@@]1(C)CCC(=O)C(C)(C)[C@@H]1CC3=O` (stereo partly drawn) [METHYL GANODERATE E], for which the Activity entry is “Non-toxic”.

Take `CCCCOC(=O)CC[C@@H](C)[C@H]1CC(=O)[C@@]2(C)C3=C(C(=O)C[C@]12C)[C@@]1(C)CC[C@H](O)C(C)(C)[C@@H]1C[C@@H]3O` [BUTYL LUCIDENATE N]: the Activity entry is reported as “Non-toxic”.

Another data set relates to 3T3-L1. Description: Inhibition of adipocytes differentiation in mouse 3T3L1 cells assessed as lipid accumulation at 5 to 40 ug/ml after 8 days by Oil red O staining relative to control. It counts as functional.
Settings: not given
In a few lines: as §1
As to `CCCCOC(=O)CC[C@@H](C)[C@H]1CC(=O)[C@@]2(C)C3=C(C(=O)C[C@]12C)[C@@]1(C)CC[C@H](O)C(C)(C)[C@@H]1C[C@@H]3O` [BUTYL LUCIDENATE N], the “inhibition (INH)” value was 56%.

Source of the values: ChEMBL document CHEMBL1154866, “Lanostane triterpenes from the fruiting bodies of Ganoderma lucidum and their inhibitory effects on adipocyte differentiation in 3T3-L1 Cells” (J Nat Prod, 2010).
